Active and inactive are the calls of the source. The calls are words filed in the database; no cut-off is given here.

This note sets out measurements from ChEMBL document CHEMBL1153954, “Promiscuous aggregate-based inhibitors promote enzyme unfolding” (J Med Chem, 2009).

For this experiment, the target named is AmpC (Escherichia coli) (UniProt Q83TT7). Description: Inhibition of Escherichia coli AmpC assessed as induction of protein unfolding measured by trypsin mediated degradation of compound-AmpC enzyme complex at 250 uM after 15 mins by gel electrophoresis. An outline of the steps:
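AmpC β-lactamase (0.5 μM) in 50 mM KPi, pH 7.0, with or without aggregator at 250 μM (1% DMSO final). Trypsin (0.01 or 0.025 mg/mL) added after 5 min. Digestion ran at room temperature for 0 min to 4 h. Samples were boiled 2 min in DTT-containing loading buffer, run on SDS-PAGE, and the β-lactamase band was scored against compound-free enzyme.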

Sequence of AmpC (Escherichia coli) (Q83TT7 as listed by the source): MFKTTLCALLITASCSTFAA

As for `O=S(=O)(O)c1cc(O)c(/N=N/c2ccc3ccccc3c2O)c2ccccc12`, the outcome was Active. For the molecule `COC(=O)C1=C(C)NC(C)=C(C(=O)OCCN(C)Cc2ccccc2)C1c1cccc([N+](=O)[O-])c1` (configuration not stated), the outcome was Active.
